Compound activity as filed in PubChem.
IDH1 R132H inh: inhibitors of IDH1 R132H reductase, primary screen, biochemical, plate reader, single point | diaphorase/resazurin fluorescence, 60 min | inhibition, % at 10 µM | 0.18% of 70,000 active | AID 624101, 2012; in the data active = inhibition above about 34%; inconclusive = no clear call, values can overlap the other calls; inactive = below about 11%;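 note: 0% = DMSO and 100% = no enzyme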
Pf Dd2 growth: P. falciparum Dd2 growth inhibitors, primary screen, SYBR Green fluorescence, single dose replicates. 72 h; active compounds read low. 2.3% of 94,000 active. activity change, % at 10 µM. AID 1159554, 2015; in the data active = activity change below about -80%; inconclusive = no clear call, values can overlap the other calls
T cruzi growth-1: T. cruzi intracellular proliferation inhibitors, primary screen, cell-based, beta-gal Tulahuen parasites, NIH3T3 host, luminescence; T. cruzi beta-gal in NIH3T3, GalScreen luminescence, 90 h; inhibition, % at 8.34 µM; 5.9% of 77,000 active; AID 624255, 2012;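 active = mean inhibition above about 93%, with at least 55% of replicates each passing it, limit read from the data, passing the limit was not always enough; inconclusive = only one of those two conditions holds; inactive = neither condition holds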
KDM4C inh: inhibitors of GASC-1 (KDM4C) histone demethylase, primary screen, biochemical, single concentration HTS. Lysine-specific demethylase 4C (Homo sapiens), Q9H3R0. GST-KDM4C 2-372, H3K9me3 peptide, LANCE TR-FRET. inhibition, % at 12.5 µM. 0.15% of 96,000 active. AID 720574, 2013;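 active = mean replicate inhibition above about 25%, with at least 55% of replicates also reaching it, limit read from the data, passing the limit was not always enough; inconclusive = only one of those two conditions met; inactive = neither condition met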
Target sequence (Q9H3R0 2-372 limits assumed): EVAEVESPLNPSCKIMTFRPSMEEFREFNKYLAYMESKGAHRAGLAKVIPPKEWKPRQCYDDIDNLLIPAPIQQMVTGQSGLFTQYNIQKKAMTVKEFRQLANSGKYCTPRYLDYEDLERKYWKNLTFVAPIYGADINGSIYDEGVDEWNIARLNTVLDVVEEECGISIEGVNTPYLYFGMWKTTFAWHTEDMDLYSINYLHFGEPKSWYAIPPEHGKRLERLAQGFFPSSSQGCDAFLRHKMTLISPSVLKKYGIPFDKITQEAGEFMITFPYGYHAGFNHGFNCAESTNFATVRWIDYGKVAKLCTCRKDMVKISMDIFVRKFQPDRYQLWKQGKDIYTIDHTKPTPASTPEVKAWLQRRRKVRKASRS
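System: N-terminal GST-fused human GASC-1 (KDM4C) fragment, residues 2-372 / Amount: 10 nM GST-KDM4C in enzyme reaction / Also added: H3K9me3 peptide with Fe(II)/2OG / Times: 30 min demethylation and 1 h detection at room temperature / Signal: LANCE TR-FRET / Read-out basis: Fall in 671/618 emission ratio as inhibition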
T cruzi growth-2: T. cruzi intracellular proliferation inhibitors, confirmation, cell-based, NIH3T3 host, beta-gal parasite, luminescence, cherry-pick; shares compounds with T cruzi growth-1; T. cruzi beta-gal in NIH3T3, GalScreen luminescence, 90 h; inhibition, % at 8.35 µM; 72% of 5,600 active; AID 651739, 2012;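 active = mean replicate inhibition above about 95% and at least 55% of replicates individually reaching it, limit read from the data; inconclusive = only one of the two criteria is met; inactive = neither criterion is met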
T cruzi growth-3: inhibitors of intracellular T. cruzi replication, confirmation, NIH3T3 host cells, beta-gal parasites, cherry-pick, set 2 | shares compounds with T cruzi growth-1 | T. cruzi beta-gal in NIH3T3, GalScreen luminescence, 90 h | inhibition, % at 2.09 µM | 21% of 5,600 active | AID 651740, 2012;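 active = mean inhibition above about 95%, with at least 55% of replicates also reaching it, limit read from the data; inconclusive = meets just one of the two conditions; inactive = meets neither condition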;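 note: plate controls were neutral control median for no effect and positive control median for full effect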
NIH3T3 tox: cytotoxicity in mouse NIH/3T3 fibroblasts, confirmation, cytotoxicity control for T. cruzi proliferation inhibitor project, cell-based, cherry-pick, single point; shares compounds with T cruzi growth-1; NIH/3T3 viability, CellTiter-Glo ATP luminescence, 90 h; cytotoxicity (signal decrease), % at 8.35 µM; 14% of 5,600 active; AID 651742, 2012;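 active = mean signal decrease across replicates above about 35% based on untreated-well scatter, with enough replicates individually passing, limit read from the data; inconclusive = no rule stated though some were filed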;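 note: 0% = median of neutral control wells and 100% = median of positive control wells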
3T3 cytotox 2: NIH/3T3 fibroblast cytotoxicity, confirmation, cytotoxicity control, cell-based, cherry-pick, single point, set 2; shares compounds with T cruzi growth-1; NIH/3T3 viability, CellTiter-Glo ATP luminescence, 90 h; inhibition, % at 24.9 µM; 56% of 5,600 active;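 active = mean loss of cell viability signal at or above a set limit, and enough replicates individually reaching it; inconclusive = meets only the mean limit or only the replicate share; inactive = meets neither condition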;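 note: 0% = median of neutral control wells and 100% = median of positive control wells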
Active calls of the source: *; u = inconclusive; x = not tested or not shown. Rows were chosen to be rich in hits. Some 5.9% of all compounds tested hit in one or more screens of this group.

SMILES	IDH1 R132H inh	Pf Dd2 growth	T cruzi growth-1	KDM4C inh	T cruzi growth-2	T cruzi growth-3	NIH3T3 tox	3T3 cytotox 2
CC(C)CC#Cc1ccc2c(c1)O[C@@H](CN(C)C(=O)c1ccncc1)[C@H](C)CN([C@@H](C)CO)S2(=O)=O	2	0	94	19	x	x	x	x
OC[C@@H]1[C@H](c2ccc(-c3ccccc3F)cc2)[C@H]2CN(Cc3cncnc3)CCCCN12	x	-18	110*	1	100*	89	22	38*
C[C@@H]1CCCCO[C@@H](CN(C)C(=O)Nc2cccc3ccccc23)[C@H](C)CN([C@@H](C)CO)C(=O)c2cc(NS(=O)(=O)c3ccc(F)cc3)ccc2O1	x	-36	105*	-1	101*	66	7	3
C[C@H]1CN([C@@H](C)CO)C(=O)c2cc(NC(=O)Nc3cccc4ccccc34)ccc2O[C@@H]1CN(C)Cc1ccc(Oc2ccccc2)cc1	3	-78	125*	-2	98*	102*	41*	44*
CO[C@@H](CN(C)S(=O)(=O)c1cccc(Cl)c1)[C@H](C)CN([C@@H](C)CO)S(=O)(=O)c1ccc(Cl)cc1	0	-13	103*	0	u	23	u	76*
O=C(O)CCc1ccc(-c2ccc(F)cc2)n1-c1cccc(C(=O)O)c1	0	x	x	x	x	x	x	x
N#C[C@H]1N[C@H](CO)[C@H]1c1ccc(C#CC2CCCC2)cc1	x	4	101*	4	99*	68	5	27*
N#C[C@@H]1[C@@H](c2ccc(-c3cccc(F)c3)cc2)[C@H](CO)N1C(=O)c1cccnc1	x	3	51	-1	x	x	x	x
COc1ccc2c3c(n(C)c2c1)[C@@H](CO)N(C)CC31CN(C(=O)c2ccc3c(c2)OCO3)C1	x	-43	x	0	x	x	x	x
C[C@@H]1CN([C@H](C)CO)C(=O)c2cc(/C=C/c3ccccc3)cnc2O[C@@H]1CN(C)S(=O)(=O)c1ccccc1F	2	-41	84	-4	x	x	x	x
C[C@H](CO)N1C[C@H](C)[C@@H](CN(C)Cc2ccc(C(F)(F)F)cc2)OCCCC[C@H](C)Oc2ccc(NC(=O)Nc3ccc(F)cc3)cc2C1=O	x	-11	u	0	95	110*	10	13
COc1ccc(OC)c2c(C)cc(Cl)nc12	-1	x	x	x	x	x	x	x
CCOc1cccc(-c2nnc(SCC(=O)n3c4c(c5ccccc53)CCCC4)n2C)c1	0	x	x	x	x	x	x	x
CCC1C/C(=C\c2sccc2C)C(=O)/C(=C/c2sccc2C)C1 (stereo not drawn)	0	x	x	x	x	x	x	x
C[C@H](CO)N1C[C@H](C)[C@H](CN(C)CC2CC2)Oc2c(NC(=O)Nc3ccc(C(F)(F)F)cc3)cccc2C1=O	1	-53	118*	1	101*	100*	-16	29
COc1ccc(C#Cc2ccc3c(c2)O[C@H](CN(C)C(=O)NC2CCCCC2)[C@@H](C)CN([C@@H](C)CO)S3(=O)=O)cc1	1	-70	u	-6	109*	107*	8	64*
Cc1noc(C)c1S(=O)(=O)Nc1ccc2c(c1)C(=O)N([C@H](C)CO)C[C@H](C)[C@H](CN(C)Cc1ccc(C(F)(F)F)cc1)OCCCC[C@@H](C)O2	0	13	u	2	106*	-1	2	u
COc1ccccc1NC(=O)N1CCCCN2[C@H](CO)[C@H](c3ccc(-c4cccc(F)c4)cc3)[C@@H]2C1	x	-71	115*	-2	101*	110*	22	37*
C[C@@H]1CN([C@H](C)CO)S(=O)(=O)c2ccc(-c3ccccc3)cc2O[C@H]1CN(C)Cc1ccccc1	0	-65	63	11	x	x	x	x
